Source: ChEMBL document CHEMBL1156517, “Targeting thyroid hormone receptor-beta agonists to the liver reduces cholesterol and triglycerides and improves the therapeutic index” (Proc Natl Acad Sci U S A, 2007)
The source made the active and inactive calls. No cut-off for these calls is given here.

Tests used:
Rattus norvegicus [1] = test: Toxicity in Sprague-Dawley rat assessed as suppression of thyroid hormone axis measured by decrease in serum TSH level at 300 mg/kg/day, po for 7 days relative to control; type: organism-based; parameters: route oral; settings: in vivo, 168 h
Rattus norvegicus [2] = test: Toxicity in Sprague-Dawley rat assessed as suppression of thyroid hormone axis measured by decrease in total 3,5,3',5'-tetraiodo-L-thyronine level at 3 mg/kg/day, po for 7 days; type: organism-based; parameters: route oral; settings: in vivo, 168 h
Rattus norvegicus [3] = test: Effect on type 1 iodothyronine deiodinase mRNA expression in po dosed Sprague-Dawley rat thyroid gland; type: functional, organism-based; settings: TDE = time-dependent effect
Summary of the method: (§1)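 Killed 3, 8 and 24 h post-dose under 2.5% isoflurane. Pituitary and thyroid snap-frozen; liver, heart, soleus, spleen and kidney freeze-clamped. mRNA by quantitative real-time PCR, expressed as fold-change vs vehicle.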

Rattus norvegicus [4] = test: Toxicity in Sprague-Dawley rat assessed as suppression of thyroid hormone axis measured by decrease in total 3,5,3',5'-tetraiodo-L-thyronine level at 300 mg/kg/day, po for 7 days; type: organism-based; parameters: route oral; settings: in vivo, 168 h
Rattus norvegicus [5] = test: Effect on plasma insulin level in Sprague-Dawley rat at 650 ug/kg/day, sc after 8 days; type: functional
Rattus norvegicus [6] = test: Toxicity in Sprague-Dawley rat assessed as suppression of thyroid hormone axis measured by decrease in TSH-beta mRNA level at 3 mg/kg/day, po for 7 days relative to control; type: organism-based; parameters: route oral; settings: in vivo, 168 h
Rattus norvegicus [7] = test: Effect on malic enzyme mRNA expression in po dosed Sprague-Dawley rat liver; type: functional, organism-based; settings: TDE = time-dependent effect; summary of the method: as §1
Mus musculus [8] = test: Effect on hepatic LDLR mRNA level in LDLR deficient C57BL/6 mouse at 0.5 mg/kg/day once daily for 7 days; type: functional
Rattus norvegicus [9] = test: Effect on body weight in Sprague-Dawley rat at 650 ug/kg/day, sc after 8 days; type: functional
Mus musculus [10] = test: Decrease in cholesterol level in LDLR deficient C57BL/6 mouse at 0.5 mg/kg/day once daily for 7 days; type: functional, organism-based
Mus musculus [11] = test: Decrease in cholesterol level in wild-type C57BL/6 mouse at 0.5 mg/kg/day once daily for 7 days; type: functional, organism-based
Rattus norvegicus [12] = test: Effect on food intake in Sprague-Dawley rat at 650 ug/kg/day, sc after 8 days; type: functional
Mus musculus [13] = test: Decrease in cholesterol level in LDLR deficient C57BL/6 mouse at 5 mg/kg/day once daily for 7 days; type: functional, organism-based
Rattus norvegicus [14] = test: Toxicity in Sprague-Dawley rat assessed as suppression of thyroid hormone axis measured by decrease in TSH-beta mRNA level at 1000 mg/kg/day, po for 7 days relative to control; type: organism-based; parameters: route oral; settings: in vivo, 168 h
Rattus norvegicus [15] = test: Toxicity in Sprague-Dawley rat assessed as suppression of thyroid hormone axis measured by decrease in serum TSH level at 3 mg/kg/day, po for 7 days relative to control; type: organism-based; parameters: route oral; settings: in vivo, 168 h
Rattus norvegicus [16] = test: Effect on UCP3 mRNA expression in po dosed Sprague-Dawley rat muscle; type: functional, organism-based; settings: Muscle tissue, TDE = time-dependent effect
Rattus norvegicus [17] = test: Toxicity in Sprague-Dawley rat assessed as suppression of thyroid hormone axis measured by decrease in serum TSH level at 30 mg/kg/day, po for 7 days relative to control; type: organism-based; parameters: route oral; settings: in vivo, 168 h
Rattus norvegicus [18] = test: Toxicity in Sprague-Dawley rat assessed as suppression of thyroid hormone axis measured by decrease in serum TSH level at 1000 mg/kg/day, po for 7 days relative to control; type: organism-based; parameters: route oral; settings: in vivo, 168 h
Rattus norvegicus [19] = test: Toxicity in Sprague-Dawley rat assessed as suppression of thyroid hormone axis measured by decrease in total […]-L-thyronine level at 300 mg/kg/day, po for 7 days; type: organism-based; parameters: route oral; settings: in vivo, 168 h
Rattus norvegicus [20] = test: Toxic cardiac effect on Sprague-Dawley rat assessed as increase in systolic aortic pressure at >= 0.065 mg/kg/day, po for 7 days; type: toxicity, organism-based; parameters: route oral; settings: in vivo, 168 h
Summary of the method: (§2)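 Male SD rats (n = 6 per group) dosed daily by oral gavage for 7 days; vehicle group included. On day 7, rats anesthetized with isoflurane; catheter-tip transducer inserted into left ventricle via right carotid artery. LV pressure, LV dP/dt and heart rate (lead I ECG) recorded digitally. Systolic/diastolic aortic pressure taken by retracting catheter into proximal aorta.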

Rattus norvegicus [21] = test: Toxicity in Sprague-Dawley rat assessed as suppression of thyroid hormone axis measured by decrease in total 3,5,3',5'-tetraiodo-L-thyronine level at 30 mg/kg/day, po for 7 days; type: organism-based; parameters: route oral; settings: in vivo, 168 h
Mus musculus [22] = test: Decrease in cholesterol level in wild-type C57BL/6 mouse at 5 mg/kg/day once daily for 7 days; type: functional, organism-based
Rattus norvegicus [23] = test: Effect on MHCbeta mRNA expression in po dosed Sprague-Dawley rat heart; type: functional, organism-based; settings: TDE = time-dependent effect
Rattus norvegicus [24] = test: Effect on type 1 iodothyronine deiodinase mRNA expression in po dosed Sprague-Dawley rat liver; type: functional, organism-based; settings: TDE = time-dependent effect; summary of the method: as §1
Rattus norvegicus [25] = test: Effect on SREBP-1c mRNA expression in po dosed Sprague-Dawley rat liver; type: functional, organism-based; settings: TDE = time-dependent effect
Rattus norvegicus [26] = test: Toxicity in Sprague-Dawley rat assessed as suppression of thyroid hormone axis measured by decrease in TSH-beta mRNA level at 30 mg/kg/day, po for 7 days relative to control; type: organism-based; parameters: route oral; settings: in vivo, 168 h
Rattus norvegicus [27] = test: Effect on type 1 iodothyronine deiodinase mRNA expression in po dosed Sprague-Dawley rat kidney; type: functional, organism-based; settings: TDE = time-dependent effect; summary of the method: as §1
Rattus norvegicus [28] = test: Toxicity in Sprague-Dawley rat assessed as suppression of thyroid hormone axis measured by decrease in total […]-L-thyronine level at 30 mg/kg/day, po for 7 days; type: organism-based; parameters: route oral; settings: in vivo, 168 h
Rattus norvegicus [29] = test: Toxic cardiac effect on Sprague-Dawley rat assessed as increase in heart rate at >= 0.065 mg/kg/day, po for 7 days; type: toxicity, organism-based; parameters: route oral; settings: in vivo, 168 h; summary of the method: as §2
Rattus norvegicus [30] = test: Toxicity in Sprague-Dawley rat assessed as suppression of thyroid hormone axis measured by decrease in TSH-beta mRNA level at 300 mg/kg/day, po for 7 days relative to control; type: organism-based; parameters: route oral; settings: in vivo, 168 h
Rattus norvegicus [31] = species on record: Rattus norvegicus; test: Reduction in plasma cholesterol level in cholesterol fed Sprague-Dawley rat; type: functional
Rattus norvegicus [32] = test: Effect on type 1 iodothyronine deiodinase mRNA expression in po dosed Sprague-Dawley rat spleen; type: functional, organism-based; settings: TDE = time-dependent effect; summary of the method: as §1
Rattus norvegicus [33] = test: Effect on TSH-beta mRNA expression in po dosed Sprague-Dawley rat pituitary gland; type: functional, organism-based; settings: TDE = time-dependent effect
Rattus norvegicus [34] = test: Effect on plasma fatty acid level in Sprague-Dawley rat at 650 ug/kg/day, sc after 8 days; type: functional
Rattus norvegicus [35] = test: Toxicity in Sprague-Dawley rat assessed as suppression of thyroid hormone axis measured by decrease in total […]-L-thyronine level at 3 mg/kg/day, po for 7 days; type: organism-based; parameters: route oral; settings: in vivo, 168 h
Rattus norvegicus [36] = test: Effect on fasting blood glucose level in Sprague-Dawley rat at 650 ug/kg/day, sc after 8 days by oral glucose tolerance test; type: functional
Rattus norvegicus [37] = test: Effect on type 1 iodothyronine deiodinase mRNA expression in po dosed Sprague-Dawley rat pituitary gland; type: functional, organism-based; settings: TDE = time-dependent effect; summary of the method: as §1
Mus musculus [38] = test: Effect on hepatic LDLR mRNA level in wild-type C57BL/6 mouse at 0.5 mg/kg/day once daily for 7 days; type: functional
Rattus norvegicus [39] = test: Toxicity in Sprague-Dawley rat assessed as suppression of thyroid hormone axis measured by decrease in total 3,5,3',5'-tetraiodo-L-thyronine level at 1000 mg/kg/day, po for 7 days; type: organism-based; parameters: route oral; settings: in vivo, 168 h
Rattus norvegicus [40] = test: Toxicity in Sprague-Dawley rat assessed as suppression of thyroid hormone axis measured by decrease in total […]-L-thyronine level at 1000 mg/kg/day, po for 7 days; type: organism-based; parameters: route oral; settings: in vivo, 168 h
Rattus norvegicus [41] = test: Toxic cardiac effect on Sprague-Dawley rat assessed as increase in first derivative of left ventricular pressure at >= 0.065 mg/kg/day, po for 7 days; type: toxicity, organism-based, Heart left ventricle; parameters: route oral; settings: in vivo, 168 h; summary of the method: as §2
Rattus norvegicus [42] = test: Effect on LDLR mRNA expression in po dosed Sprague-Dawley rat liver; type: functional, organism-based; settings: TDE = time-dependent effect
Rattus norvegicus [43] = test: Effect on type 1 iodothyronine deiodinase mRNA expression in po dosed Sprague-Dawley rat heart; type: functional, organism-based; settings: TDE = time-dependent effect; summary of the method: as §1

## N[C@@H](Cc1cc(I)c(Oc2ccc(O)c(I)c2)c(I)c1)C(=O)O [LIOTHYRONINE]
Rattus norvegicus [1]
  Activity: 0.0031
Rattus norvegicus [2]
  Activity: 37.3 ng/mL
Rattus norvegicus [3]
  Activity: tde
Rattus norvegicus [4]
  Activity: 1.43 ng/mL
Rattus norvegicus [5]
  Activity: 0.334 ng/mL
Rattus norvegicus [6]
  Activity: 0.93
Rattus norvegicus [7]
  Activity: tde
Mus musculus [8]
  Activity: 9.5%
Rattus norvegicus [9]
  Activity: 4.3 g
Mus musculus [10]
  Activity: inactive
Mus musculus [11]
  Activity: Active
Rattus norvegicus [12]
  Activity: 16.2%
Mus musculus [13]
  Activity: inactive
Rattus norvegicus [14]
  Activity: 0.081
Rattus norvegicus [15]
  Activity: 0.57
Rattus norvegicus [16]
  Activity: tde
Rattus norvegicus [17]
  Activity: 0.0139
Rattus norvegicus [18]
  Activity: 0.001365
Rattus norvegicus [19]
  Activity: 4.06 ng/mL
Rattus norvegicus [20]
  Activity: Active
Rattus norvegicus [21]
  Activity: 4.2 ng/mL
Mus musculus [22]
  Activity: Active
Rattus norvegicus [23]
  Activity: tde
Rattus norvegicus [24]
  Activity: tde
Rattus norvegicus [25]
  Activity: tde
Rattus norvegicus [26]
  Activity: 0.14
Rattus norvegicus [27]
  Activity: tde
Rattus norvegicus [28]
  Activity: 0.42 ng/mL
Rattus norvegicus [29]
  Activity: Active
Rattus norvegicus [30]
  Activity: 0.0978
Rattus norvegicus [31]
  ED50: 0.012 mg/kg
Rattus norvegicus [32]
  Activity: tde
Rattus norvegicus [33]
  Activity: tde
Rattus norvegicus [34]
  Activity: 0.937 mM
Rattus norvegicus [35]
  Activity: 0.49 ng/mL
Rattus norvegicus [36]
  Activity: 25 mg/dL
Rattus norvegicus [37]
  Activity: tde
Mus musculus [38]
  Activity: -42.4%
Rattus norvegicus [39]
  Activity: 8.4 ng/mL
Rattus norvegicus [40]
  Activity: 16.45 ng/mL
Rattus norvegicus [41]
  Activity: Active
Rattus norvegicus [42]
  Activity: tde
Rattus norvegicus [43]
  Activity: tde
